# Test results as given in article PMC10896134 (Pharmaceutical Biology, 2024).
# Experiments:
# [1] = tested on: non-neuroblastoma cell lines; settings: read-out: IC50 in non-neuroblastoma cell lines; ref Aggarwal et al. [2012]; cited from earlier work
# neuroblastoma cell lines = settings: read-out: IC50 in neuroblastoma cell lines; ref Aggarwal et al. [2012]; cited from earlier work
# A549 cells [2] = experiment: Colony formation assay; assay type: cell-based, human; settings: A549, versus control and PPT-treated cells
# [3] = tested on: Bax and Bcl-2 in A549 cells; experiment: Western blot of apoptosis-related proteins; assay type: cell-based, human
# Summary of the method: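 Immunoblot of A549 lysates: heat-denatured in non-reducing sample buffer, Bradford-quantified, 20 µg protein on 10% SDS-PAGE, transferred to PVDF. Blots were probed for Bax and Bcl-2 with GAPDH as internal control, detected by ECL and quantified by densitometry. Data given as mean ± SD.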
# [4] = tested on: PI3K/Akt pathway in A549 cells; experiment: Western blot of PI3K/Akt signalling pathway proteins; assay type: cell-based, human; settings: A549, E5 0.1, 1.0 and 2.0 µM, 24 h
# Summary of the method: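 A549 cells were treated 24 h with test compound (0.1, 0.5, 1.0 or 2.0 µM), LY294002 (1.0 µM) or a reference agent (1.0 µM). Lysates were heat-denatured in non-reducing sample buffer and quantified by Bradford assay. 20 µg protein ran on 10% SDS-PAGE, transferred to PVDF and probed for PI3K, pPI3K, Akt and pAkt with GAPDH as loading control. Detection was by ECL with densitometry.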
# H446 = experiment: Antiproliferation assay; assay type: cell-based; settings: Homo sapiens, NCI-H446, 24 h, read-out: IC50 = mean ± SD, H446
# Summary of the method: (§1)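 Cell lines were grown at 37 °C under 5% CO2 in their own media: A549 in DMEM/F12, H446 in RPMI 1640, and HeLa, MCF-7, L02 and BEAS-2B in high-glucose DMEM with L-glutamine, with 10% FBS and penicillin/streptomycin. Cells were seeded in 96-well plates and exposed to test compounds or reference agents at 37 °C for 24 h. CCK-8 was added for 2 h and absorbance read at 450 nm.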
# [5] = tested on: interphase microtubules of A549 cells (tubulin); experiment: Confocal microscopy / western blot of tubulin depolymerization; assay type: cell-based, human; settings: A549, 24 h; E5 0.5 and 1.0 µM, colchicine 1.0 µM, etoposide 1.0 µM
# [6] = Body weight of xenograft mice; assay type: in vivo, female BALB/c nude mice; settings: E5 i.p., A549 xenograft mice, 15 days
# Summary of the method: (§2)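 Female BALB/c nude mice, 5 weeks old, acclimated 1 week, then given 5.0 × 10^6 A549 cells in 0.1 mL serum-free medium subcutaneously into the left axilla. Body weight and caliper tumour size (0.5 × length × width2) were taken every two days; tumours were excised and weighed at the end.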
# MCF-7 = experiment: Antiproliferation assay; assay type: cell-based; settings: Homo sapiens, MCF7, 24 h, read-out: IC50 = mean ± SD, MCF-7
# Summary of the method: as §1
# A549 cells [7] = experiment: Cell-cycle analysis; assay type: cell-based, human; settings: A549, 1.0 µM, 24 h, Figure 4C
# Summary of the method: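 A549 cells (5.0 × 10^4/well) adhered overnight, then received 0.1% DMSO, test compound (0.1, 0.5 or 1.0 µM) or reference agent (1.0 µM) for 24 h; a time course used 0.5 µM for 12, 24 and 36 h. Cells were fixed in 70% ethanol at 4 °C for 24 h and stained with RNase A plus propidium iodide at 4 °C for 0.5 h in the dark. Flow cytometry gated G0/G1, S and G2/M by DNA content.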
# Hela = experiment: Antiproliferation assay; assay type: cell-based; settings: Homo sapiens, 24 h, read-out: IC50 = mean ± SD, Hela
# Summary of the method: as §1
# A549 cells [8] = experiment: Mitochondrial membrane potential analysis; assay type: cell-based, human; settings: A549, JC-1, 2.0 µM, 12 h; control 4.33%
# A549 cells [9] = experiment: Transwell invasion assay; assay type: cell-based, human; settings: A549, 24 h; better than PPT and etoposide at 1.0 µM
# A549 cells [10] = experiment: Wound healing migration assay; assay type: cell-based, human; settings: A549, 24 h; E5 0.5, 1.0 and 2.0 µM, etoposide 1.0 µM
# Summary of the method: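 Scratch assay: A549 cells were grown to 85% confluence in 6-well plates, scratched with a pipette tip and washed with PBS. They were then incubated at 37 °C for 24 h with 0.1% DMSO, test compound (0.5, 1.0 or 2.0 µM) or reference agents (1.0 µM). Wounds were imaged at 0 and 24 h, and inhibition of migration was expressed relative to control.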
# BEAS-2B = experiment: Antiproliferation assay; assay type: cell-based; settings: Homo sapiens, 24 h, read-out: IC50 = mean ± SD, BEAS-2B
# Summary of the method: as §1
# L02 = experiment: Antiproliferation assay; assay type: cell-based; settings: Homo sapiens, L02, 24 h, read-out: IC50 = mean ± SD, L02
# Summary of the method: as §1
# A549 xenografts = experiment: A549 xenograft tumour model in nude mice; assay type: in vivo, female BALB/c nude mice; settings: 2 mg/kg i.p. once every two days, eight times
# Summary of the method: as §2
# A549 = experiment: Antiproliferation assay; assay type: cell-based; settings: Homo sapiens, A549, 24 h, read-out: IC50 = mean ± SD, A549
# Summary of the method: as §1
# [11] = tested on: non-small cell lung cancer (NSCLC) cell lines; settings: at 2 mM; ref Chang and Szabo [2002]; cited from earlier work
IC50 (H446) [µM],IC50 (MCF-7) [µM],IC50 (Hela) [µM],IC50 (A549) [µM],SMILES,tubulin depolymerization [5],cell scratch healing (migration) (A549 cells [10]),IC50 (BEAS-2B) [µM],IC50 (L02) [µM],"tumour growth, E5 and etoposide at the same dose (A549 xenografts)",other results
–,–,–,–,COc1ccc(S(=O)(=O)Nc2cccnc2Nc2ccc(O)cc2)cc1 [ABT-751],–,–,–,–,–,IC50 [1]: ~3.4 µM; IC50 (neuroblastoma cell lines): ~1.5 µM
2.42 ± 0.3,2.91 ± 0.55,51.3 ± 1.42,0.35 ± 0.13,"COc1cc([C@@H]2c3cc4c(cc3[C@H](OC(=O)CCCc3ccc(NS(=O)(=O)c5cccc(Br)c5)cc3)[C@H]3COC(=O)[C@H]23)OCO4)cc(OC)c1OC [Compound E5, (5R,5aR,8aR,9R)-8-oxo-9-(3,4,5-trimethoxyphenyl)-5,5a,6,8,8a,9-hexahydrofuro [3′,4′:6,7]naphtho[2,3-d][1,3]dioxol-5-yl4-(4-((3-bromophenyl)sulfonamido)phenyl)butanoate]",significant tubulin depolymerization,significantly slowed dose dependent,> 100,> 100,specific inhibitory effect,clone formation rate and clone size (A549 cells [2]): lower clone formation rate and a smaller clone size; Bax expression [3]: increased; expression of the antiapoptotic protein Bcl-2 [3]: significantly decreased; expression of pPI3K and pAkt [4]: down-regulated dose-dependent; body weight of the mice [6]: no significant changes; cells in G2/M phase (A549 cells [7]): 32.73%; cells in S phase (A549 cells [7]): 34.09%; cells with low ΔΨm (ratio of cells with low membrane potential) (A549 cells [8]): 24.7%; cell invasion (A549 cells [9]): effectively inhibited cell invasion
2.21 ± 0.42,10.9 ± 0.39,24.7 ± 0.79,9.32 ± 0.55,"COc1cc([C@@H]2c3cc4c(cc3[C@@H](O[C@@H]3O[C@@H]5CO[C@@H](C)O[C@H]5[C@H](O)[C@H]3O)[C@H]3COC(=O)[C@H]23)OCO4)cc(OC)c1O [Etoposide, etoposide, reference compound]",did not show such an effect,strong inhibitory effect,67.6 ± 2.25,13.5 ± 1.15,specific inhibitory effect,–
–,–,–,–,O=C([O-])CCCc1ccccc1.[Na+] [sodium 4-phenylbutyrate],–,–,–,–,–,growth of NSCLC cell lines [11]: impeding the growth
